Experimental data taken from ChEMBL document CHEMBL1141640, “Cyclic guanidines as dual 5-HT5A/5-HT7 receptor ligands: optimising brain penetration” (Bioorg Med Chem Lett, 2008).

What was measured:
[1] = target: T1, 5-hydroxytryptamine receptor 5A (Homo sapiens, UniProt P47898); experiment: Binding affinity to human 5HT5A receptor
[2] = Distribution coefficient, log D of the compound; format: physicochemical; conditions: octanol/water
Outline: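 Lipophilicity reported as log D at pH 7.4 (log D7.4), measured alongside the guanidine pKa.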

[3] = target: T2, 5-hydroxytryptamine receptor 1A (Homo sapiens, UniProt P08908); experiment: Binding affinity to 5HT1A receptor
T2 sequence (P08908 whole entry): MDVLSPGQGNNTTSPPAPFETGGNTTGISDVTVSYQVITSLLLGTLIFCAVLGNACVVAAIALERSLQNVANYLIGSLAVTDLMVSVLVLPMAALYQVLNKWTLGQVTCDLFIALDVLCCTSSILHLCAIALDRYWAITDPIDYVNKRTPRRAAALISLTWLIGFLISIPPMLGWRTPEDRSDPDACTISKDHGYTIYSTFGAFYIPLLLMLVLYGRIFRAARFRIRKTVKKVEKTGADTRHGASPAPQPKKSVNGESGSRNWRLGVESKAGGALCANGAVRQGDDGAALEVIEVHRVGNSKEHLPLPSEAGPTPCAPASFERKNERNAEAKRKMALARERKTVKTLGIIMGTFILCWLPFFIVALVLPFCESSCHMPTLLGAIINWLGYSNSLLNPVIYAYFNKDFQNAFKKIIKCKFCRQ

[4] = target: 5-hydroxytryptamine receptor 7 (Homo sapiens, UniProt P34969); experiment: Binding affinity to human 5HT7 receptor
Sequence of 5-hydroxytryptamine receptor 7 (P34969 whole entry): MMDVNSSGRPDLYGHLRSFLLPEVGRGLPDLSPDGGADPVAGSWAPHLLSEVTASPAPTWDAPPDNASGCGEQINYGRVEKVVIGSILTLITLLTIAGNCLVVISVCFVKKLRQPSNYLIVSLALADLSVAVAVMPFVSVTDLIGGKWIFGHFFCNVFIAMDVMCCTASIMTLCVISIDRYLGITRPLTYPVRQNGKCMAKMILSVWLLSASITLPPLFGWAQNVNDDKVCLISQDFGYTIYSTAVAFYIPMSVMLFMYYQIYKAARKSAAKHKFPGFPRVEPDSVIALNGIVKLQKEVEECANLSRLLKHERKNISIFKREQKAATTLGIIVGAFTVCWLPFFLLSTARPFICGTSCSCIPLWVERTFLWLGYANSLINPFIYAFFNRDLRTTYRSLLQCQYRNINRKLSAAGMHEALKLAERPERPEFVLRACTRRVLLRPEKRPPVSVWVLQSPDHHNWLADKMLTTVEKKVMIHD

[5] = Selectivity for human 5HT5A receptor over 5HT6 receptor
[6] = Dissociation constant, pKa of the compound; format: physicochemical
[7] = target: T3, 5-hydroxytryptamine receptor 1D (Homo sapiens, UniProt P28221); experiment: Binding affinity to 5HT1D receptor
T3 sequence (P28221 whole entry): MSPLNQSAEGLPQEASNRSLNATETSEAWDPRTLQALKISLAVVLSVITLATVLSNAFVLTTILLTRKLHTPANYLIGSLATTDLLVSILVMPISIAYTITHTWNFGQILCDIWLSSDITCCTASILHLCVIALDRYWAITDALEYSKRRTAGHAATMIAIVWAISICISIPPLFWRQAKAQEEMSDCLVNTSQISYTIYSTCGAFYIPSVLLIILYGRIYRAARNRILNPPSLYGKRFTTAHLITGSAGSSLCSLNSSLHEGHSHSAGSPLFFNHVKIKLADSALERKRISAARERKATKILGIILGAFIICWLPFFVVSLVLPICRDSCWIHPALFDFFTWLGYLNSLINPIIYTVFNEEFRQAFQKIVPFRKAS

[8] = target: T4, 5-hydroxytryptamine receptor 2C (Homo sapiens, UniProt P28335); experiment: Binding affinity to 5HT2C receptor
T4 sequence (P28335 whole entry): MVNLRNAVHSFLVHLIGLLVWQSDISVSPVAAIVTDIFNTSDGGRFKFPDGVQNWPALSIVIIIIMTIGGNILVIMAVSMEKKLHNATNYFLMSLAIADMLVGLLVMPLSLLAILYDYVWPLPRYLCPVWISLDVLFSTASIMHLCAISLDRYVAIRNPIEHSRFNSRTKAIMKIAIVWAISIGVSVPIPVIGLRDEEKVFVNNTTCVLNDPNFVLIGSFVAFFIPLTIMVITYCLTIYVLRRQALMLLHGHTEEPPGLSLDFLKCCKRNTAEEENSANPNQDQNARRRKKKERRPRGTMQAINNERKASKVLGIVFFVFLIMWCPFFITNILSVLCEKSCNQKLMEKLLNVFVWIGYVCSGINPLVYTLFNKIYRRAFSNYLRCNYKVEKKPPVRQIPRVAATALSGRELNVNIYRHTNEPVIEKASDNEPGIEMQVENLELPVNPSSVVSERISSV

[9] = Selectivity for human 5HT5A receptor over 5HT3 receptor
[10] = Selectivity for human 5HT5A receptor over 5HT2A receptor
Histamine H1 receptor = Histamine H1 receptor (Homo sapiens, UniProt P35367); experiment: Binding affinity to histamine H1 receptor
Sequence of Histamine H1 receptor (P35367 whole entry): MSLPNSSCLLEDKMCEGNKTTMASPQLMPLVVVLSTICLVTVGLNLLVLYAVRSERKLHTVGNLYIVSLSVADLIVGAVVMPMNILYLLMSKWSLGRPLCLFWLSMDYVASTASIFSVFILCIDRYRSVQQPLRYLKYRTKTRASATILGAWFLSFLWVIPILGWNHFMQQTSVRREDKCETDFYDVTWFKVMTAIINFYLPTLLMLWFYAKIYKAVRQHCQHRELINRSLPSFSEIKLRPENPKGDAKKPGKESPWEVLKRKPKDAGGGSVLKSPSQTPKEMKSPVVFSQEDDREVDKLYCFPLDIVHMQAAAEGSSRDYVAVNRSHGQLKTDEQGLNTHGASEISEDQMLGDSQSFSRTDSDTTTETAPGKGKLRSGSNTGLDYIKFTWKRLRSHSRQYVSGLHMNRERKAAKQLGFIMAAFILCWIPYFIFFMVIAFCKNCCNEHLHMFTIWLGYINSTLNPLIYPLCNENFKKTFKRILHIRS

[11] = target: T1, 5-hydroxytryptamine receptor 5A; experiment: Antagonist activity at human 5HT5A receptor by [35S]GTP-gamma-S binding assay; format: functional; conditions: read-out: pA2 (converted)
Outline: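 Functional antagonism at human 5-HT5A receptor measured by [35S]GTPγS binding; potency reported as pA2.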

[12] = Clearance in mouse at 5 mg/kg, iv; format: ADME, organism-based; set-up: dose 5 mg/kg, route intravenous; conditions: in vivo
[13] = Volume of distribution at steady state in mouse at 5 mg/kg, iv; format: ADME, organism-based; set-up: dose 5 mg/kg, route intravenous; conditions: in vivo, read-out: Vdss
[14] = Half life in mouse at 5 mg/kg, iv; format: ADME, organism-based; set-up: dose 5 mg/kg, route intravenous; conditions: in vivo
[15] = Cmax in mouse at 10 mg/kg, po; format: ADME, organism-based; set-up: dose 10 mg/kg, route oral; conditions: in vivo
[16] = Tmax in mouse at 10 mg/kg, po; format: ADME, organism-based; set-up: dose 10 mg/kg, route oral; conditions: in vivo
[17] = Oral bioavailability in mouse at 10 mg/kg; format: ADME, organism-based; conditions: in vivo
Brain = experiment: Drug level in mouse brain at 6.6 mg/kg, po; format: ADME, organism-based; set-up: dose 6.6 mg/kg, route oral; conditions: in vivo, read-out: Drug uptake
[18] = Cmax in mouse at 6.6 mg/kg, po; format: ADME, organism-based; set-up: dose 6.6 mg/kg, route oral; conditions: in vivo
[19] = Tmax in mouse at 6.6 mg/kg, po; format: ADME, organism-based; set-up: dose 6.6 mg/kg, route oral; conditions: in vivo
[20] = Oral bioavailability in mouse at 6.6 mg/kg; format: ADME, organism-based; conditions: in vivo
[21] = Ratio of drug level in brain to plasma in mouse at 6.6 mg/kg, po; format: ADME, organism-based; set-up: dose 6.6 mg/kg, route oral
Outline: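 Mouse pharmacokinetic study with a single oral (po) dose of 6.6 mg/kg. Drug levels were measured in brain and in plasma, and the brain/plasma ratio was taken from these.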

[22] = target: 5-hydroxytryptamine receptor 5A (Rattus norvegicus, UniProt P35364); experiment: Binding affinity to rat 5HT5A receptor
Sequence of 5-hydroxytryptamine receptor 5A (Rattus norvegicus, UniProt P35364) (P35364 whole entry): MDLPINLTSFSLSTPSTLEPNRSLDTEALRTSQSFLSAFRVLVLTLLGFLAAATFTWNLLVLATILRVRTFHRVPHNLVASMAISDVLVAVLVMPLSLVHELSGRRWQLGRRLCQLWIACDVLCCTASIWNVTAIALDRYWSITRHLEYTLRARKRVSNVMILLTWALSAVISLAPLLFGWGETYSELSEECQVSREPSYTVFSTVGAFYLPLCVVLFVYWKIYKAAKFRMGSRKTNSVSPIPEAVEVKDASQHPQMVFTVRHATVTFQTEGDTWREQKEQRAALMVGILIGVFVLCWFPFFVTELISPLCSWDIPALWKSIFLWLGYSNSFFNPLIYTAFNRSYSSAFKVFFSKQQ

[23] = target: T2, 5-hydroxytryptamine receptor 1A; experiment: Binding affinity to human 5HT1A receptor
[24] = target: T3, 5-hydroxytryptamine receptor 1D; experiment: Binding affinity to human 5HT1D receptor
[25] = target: 5-hydroxytryptamine receptor 2A (Homo sapiens, UniProt P28223); experiment: Binding affinity to human 5HT2A receptor
Sequence of 5-hydroxytryptamine receptor 2A (P28223 whole entry): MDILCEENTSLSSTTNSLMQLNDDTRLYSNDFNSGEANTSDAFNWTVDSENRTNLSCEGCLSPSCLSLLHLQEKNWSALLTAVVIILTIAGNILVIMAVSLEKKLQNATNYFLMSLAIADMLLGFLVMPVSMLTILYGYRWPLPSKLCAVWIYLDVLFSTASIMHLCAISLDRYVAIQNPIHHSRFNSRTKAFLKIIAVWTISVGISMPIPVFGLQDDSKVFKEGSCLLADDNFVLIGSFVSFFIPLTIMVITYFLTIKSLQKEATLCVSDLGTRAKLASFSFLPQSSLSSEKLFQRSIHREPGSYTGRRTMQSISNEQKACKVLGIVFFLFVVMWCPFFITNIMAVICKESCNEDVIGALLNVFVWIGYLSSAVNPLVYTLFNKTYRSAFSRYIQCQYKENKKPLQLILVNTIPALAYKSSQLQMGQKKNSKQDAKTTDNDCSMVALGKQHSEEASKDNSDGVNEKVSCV

[26] = target: T4, 5-hydroxytryptamine receptor 2C; experiment: Binding affinity to human 5HT2C receptor
[27] = target: 5-hydroxytryptamine receptor 6 (Homo sapiens, UniProt P50406); experiment: Binding affinity to human 5HT6 receptor
Sequence of 5-hydroxytryptamine receptor 6 (P50406 whole entry): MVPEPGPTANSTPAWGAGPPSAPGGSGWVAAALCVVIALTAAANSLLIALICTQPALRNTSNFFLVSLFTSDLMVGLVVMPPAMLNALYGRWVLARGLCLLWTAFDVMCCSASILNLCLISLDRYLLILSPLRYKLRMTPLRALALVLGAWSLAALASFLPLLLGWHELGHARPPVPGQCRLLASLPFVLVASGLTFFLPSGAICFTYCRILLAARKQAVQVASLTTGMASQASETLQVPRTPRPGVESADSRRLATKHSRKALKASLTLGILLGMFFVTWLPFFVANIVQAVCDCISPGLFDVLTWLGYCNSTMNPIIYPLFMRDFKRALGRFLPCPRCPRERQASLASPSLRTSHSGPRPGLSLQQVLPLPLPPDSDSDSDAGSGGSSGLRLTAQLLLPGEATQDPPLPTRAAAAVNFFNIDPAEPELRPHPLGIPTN

T1 sequence (P47898 whole entry): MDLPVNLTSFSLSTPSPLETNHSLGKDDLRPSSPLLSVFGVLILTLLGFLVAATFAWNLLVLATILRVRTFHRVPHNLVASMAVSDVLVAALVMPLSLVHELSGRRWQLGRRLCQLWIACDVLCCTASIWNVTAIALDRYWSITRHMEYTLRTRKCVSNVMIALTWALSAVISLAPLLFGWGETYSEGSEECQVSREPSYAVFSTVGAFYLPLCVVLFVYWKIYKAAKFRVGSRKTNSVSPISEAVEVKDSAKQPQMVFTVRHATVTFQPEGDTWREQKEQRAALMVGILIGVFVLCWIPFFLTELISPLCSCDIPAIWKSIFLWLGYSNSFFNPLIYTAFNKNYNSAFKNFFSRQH

Structure (SMILES) | Ki ([1]; read-out: Ki) [nM] | logD [2] | Ki [4] [nM] | pKa [6] | other results
CCCOCCNC1=Nc2ccccc2C(C)N1 (configuration not stated) | 241 | 0.1 | – | – | –
COc1cccc2c1N=C(NCC(F)F)NC2C (configuration not stated) | – | -0.5 | 38.9 | 10.2 | Ki [3]: 53 nM; Selectivity ratio [5]: > 30; Ki [7]: 747 nM; Ki [8]: 1660 nM; Selectivity ratio [9]: > 30; Selectivity ratio [10]: > 30
CC1NC(NC[C@H]2CCCO2)=Nc2ccccc21 (some centres not stated) | 163 | -0.6 | – | – | –
C[C@H]1NC(NCC(F)F)=Nc2ccc(Cl)c(Cl)c21 | 504 | 2.7 | 1700 | 8.5 | Ki [3]: 612 nM; Ki [7]: > 10000 nM; Ki [8]: 238 nM
CC1NC(NC2CCCCN(C)C2=O)=Nc2ccccc21 (configuration not stated) | 279 | -0.1 | – | – | –
C[C@H]1NC(NCC(F)F)=Nc2cccc(Cl)c21 | 1470 | – | – | – | –
CCOCCCNC1=Nc2ccccc2C(C)N1 (configuration not stated) | 176 | -0.3 | – | – | –
CCCCNC1=Nc2ccccc2C(C)N1 (configuration not stated) | 189 | -0.3 | – | 10.7 | –
C[C@H]1NC(N)=Nc2cccc(Cl)c21 | 415 | – | – | – | –
CCNC1=Nc2ccccc2C(C)N1 (configuration not stated) | 196 | -0.9 | – | 10.8 | –
CC1NC(NCC(F)F)=Nc2ccc(Cl)c(Cl)c21 (configuration not stated) | – | 2.7 | 23.3 | 8.5 | Ki [3]: 124 nM; Selectivity ratio [5]: > 30; Ki [7]: 630 nM; Ki [8]: 162 nM; Selectivity ratio [9]: > 30; Selectivity ratio [10]: > 30; Ki (Histamine H1 receptor): 18.3 nM
CC1NC(N)=Nc2cccc(Cl)c21 (configuration not stated) | – | 0 | – | 9.9 | Ki ([1]; read-out: Log Ki (converted)): 5.01 nM; Kb [11]: 3.16 nM; clearance [12]: 30 mL/min/kg; Vd [13]: 9 L/kg; half-life [14]: 4 h; Cmax [15]: 660 ng/mL; Tmax [16]: 0.75 h; bioavailability [17]: 59%
CC1NC(N)=Nc2ccccc21 (configuration not stated) | – | -1.4 | – | 10.5 | –
CC1NC(NCC(F)F)=Nc2cccc(Cl)c21 (configuration not stated) | – | 1.5 | 33.3 | 8.9 | Ki [3]: 85 nM; Kb [11]: 38.9 nM; Selectivity ratio [5]: > 30; concentration (Brain): > 1000 nM; Ki [7]: 1370 nM; Ki [8]: 401 nM; Selectivity ratio [9]: > 30; Selectivity ratio [10]: > 30; clearance [12]: 31 mL/min/kg; Vd [13]: 3.6 L/kg; half-life [14]: 1.4 h; Cmax [18]: 740 ng/mL; Tmax [19]: 0.25 h; bioavailability [20]: 36%; Kp [21]: 4
CC1NC(NCC(F)(F)F)=Nc2ccccc21 (configuration not stated) | 488 | 0.5 | – | 9.2 | –
CC1NC(NCCF)=Nc2ccccc21 (configuration not stated) | 397 | – | – | – | –

The remaining molecules from weak to strong by Ki ([1]; read-out: Ki), led by results:

Ki ([1]; read-out: Ki) [nM] | logD [2] | Ki [4] [nM] | pKa [6] | Structure (SMILES) | other results
153 | -0.8 | – | 10.7 | CCCNC1=Nc2ccccc2C(C)N1 (configuration not stated) | –
124 | 1.3 | – | – | CC1NC(NCCC2CCCCC2)=Nc2ccccc21 (configuration not stated) | –
122 | -0.6 | – | – | CC1NC(NC2CCC2)=Nc2ccccc21 (configuration not stated) | –
103 | -0.6 | – | 10.6 | CNC1=Nc2ccccc2C(C)N1 (configuration not stated) | –
96 | -0.8 | – | – | CC1NC(NCC2COCCO2)=Nc2ccccc21 (configuration not stated) | –
87 | -0.2 | – | 9.7 | CC1NC(NCC(F)F)=Nc2ccccc21 (configuration not stated) | –
37 | 1 | – | – | CC1NC(NCC2COc3ccccc3O2)=Nc2ccccc21 (configuration not stated) | –
33.4 | 3 | 366 | 7.8 | CC1NC(NCC(F)F)=Nc2c(Cl)ccc(Cl)c21 (configuration not stated) | Ki [3]: 87 nM; Selectivity ratio [5]: > 30; Ki [7]: > 10000 nM; Ki [8]: 675 nM; Selectivity ratio [9]: > 30; Selectivity ratio [10]: > 30
22.2 | 1.5 | 17.6 | 8.9 | COc1c(Cl)ccc2c1C(C)NC(NCC(F)F)=N2 (configuration not stated) | Ki [3]: 348 nM; Selectivity ratio [5]: > 30; Ki [7]: 1810 nM; Ki [8]: 233 nM; Selectivity ratio [9]: > 30; Selectivity ratio [10]: > 30
22.2 | 0.1 | 4.2 | 10.2 | CC(C)Oc1cccc2c1N=C(NCC(F)F)NC2C (configuration not stated) | Ki [3]: 240 nM; Selectivity ratio [5]: > 30; Ki [7]: 82 nM; Ki [8]: 2150 nM; Selectivity ratio [9]: > 30; Selectivity ratio [10]: > 30
6.8 | – | 24.8 | – | C[C@@H]1NC(NCC(F)F)=Nc2cccc(Cl)c21 | Ki [22]: 2.9 nM; Ki [23]: 56 nM; Ki [24]: 1440 nM; Ki [25]: 491 nM; Ki [26]: 352 nM; Ki [27]: 4480 nM
1.8 | 2.7 | 7.7 | 8.5 | C[C@@H]1NC(NCC(F)F)=Nc2ccc(Cl)c(Cl)c21 | Ki [3]: 75 nM; Selectivity ratio [5]: > 30; Ki [7]: 233 nM; Ki [8]: 121 nM; Selectivity ratio [9]: > 30; Selectivity ratio [10]: > 30; Ki (Histamine H1 receptor): 2.6 nM
